Calls of active or inactive are those of the source. No cut-off for these calls is given here.
What was measured:
[1] = system: RPMI-8226; test: Inhibition of 20S proteasome caspase-like in human RPMI8226 cell extracts using Z-LLE-AMC as substrate preincubated at 1 to 10 uM for 30 mins before substrate addition by fluorescence assay; format: cell-free
Method in brief: (§1)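 Cytosolic extracts of RPMI 8226 cells served as the proteasome source in place of purified enzyme. Extracts were preincubated with compound, and hydrolysis of Suc-LLVY-AMC (CT-L), Z-LLE-AMC (C-L) or Boc-LRR-AMC (T-L) was read by AMC fluorescence at ex 360/em 460 nm.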

[2] = system: RPMI-8226; test: Inhibition of 20S proteasome trypsin-like in human RPMI8226 cell extracts using Boc-LRR-AMC as substrate preincubated at 1 to 10 uM for 30 mins before substrate addition by fluorescence assay; format: cell-free; method in brief: as §1
[3] = biological target: Proteasome Macropain subunit (Homo sapiens) (UniProt P49721); test: Inhibition of human 20S proteasome beta2 trypsin-like activity using Boc-LRR-AMC as substrate preincubated for 30 mins before substrate addition measured over 90 mins by fluorescence assay
Method in brief: (§2)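 Purified human 20S proteasome (CP or IP, 0.5 µg/mL) was preincubated with compound for 30 min at room temperature in 20 mM Tris-HCl, 0.5 mM EDTA, 0.035% SDS. Substrates were Ac-nLPnLD-AMC 100 µM for β1, Ac-PAL-AMC 100 µM for β1i, and Boc-LRR-AMC 200 µM for β2/β2i. AMC release was followed 90 min at room temperature, ex 360/em 460 nm.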

[4] = biological target: T1, Proteasome Macropain subunit MB1 (Homo sapiens) (UniProt P28074); test: Inhibition of human 20S proteasome beta5 chymotrypsin-like activity using Ac-WLA-AMC as substrate preincubated for 30 mins before substrate addition measured over 90 mins by fluorescence assay
T1 sequence (whole entry): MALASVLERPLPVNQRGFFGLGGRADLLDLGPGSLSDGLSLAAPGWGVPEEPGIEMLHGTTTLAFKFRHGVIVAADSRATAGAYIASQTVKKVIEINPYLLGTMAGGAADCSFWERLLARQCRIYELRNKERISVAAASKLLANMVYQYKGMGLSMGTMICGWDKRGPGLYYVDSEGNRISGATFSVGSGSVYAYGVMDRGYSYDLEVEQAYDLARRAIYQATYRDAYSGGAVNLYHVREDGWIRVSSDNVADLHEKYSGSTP

[5] = biological target: T2, Proteasome component C5 (Homo sapiens) (UniProt P20618); test: Inhibition of human 20S proteasome beta1 caspase-like activity using Ac-nLPnLD-AMC as substrate preincubated for 30 mins before substrate addition measured over 90 mins by fluorescence assay; method in brief: as §2
T2 sequence (whole entry): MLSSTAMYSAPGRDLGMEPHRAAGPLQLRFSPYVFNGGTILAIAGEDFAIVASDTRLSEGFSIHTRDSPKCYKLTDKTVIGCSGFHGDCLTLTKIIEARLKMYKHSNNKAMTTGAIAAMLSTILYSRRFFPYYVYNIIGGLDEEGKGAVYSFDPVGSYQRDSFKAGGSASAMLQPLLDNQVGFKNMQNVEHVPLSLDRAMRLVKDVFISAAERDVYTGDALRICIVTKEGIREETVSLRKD

[6] = system: RPMI-8226; test: Inhibition of 20S proteasome chymotrypsin-like in human RPMI8226 cell extracts using Suc-LLVY-AMC as substrate preincubated at 1 to 10 uM for 30 mins before substrate addition by fluorescence assay; format: cell-free; method in brief: as §1
[7] = organism: Homo sapiens; test: Inhibition of human 20S proteasome beta2i trypsin-like activity using Boc-LRR-AMC as substrate preincubated for 30 mins before substrate addition measured over 90 mins by fluorescence assay; method in brief: as §2
[8] = organism: Homo sapiens; test: Inhibition of human 20S proteasome beta1i chymotrypsin-like activity using Ac-PAL-AMC as substrate preincubated for 30 mins before substrate addition measured over 90 mins by fluorescence assay; method in brief: as §2
[9] = organism: Homo sapiens; test: Inhibition of human 20S proteasome beta5i chymotrypsin-like activity using Ac-ANW-AMC as substrate preincubated for 30 mins before substrate addition measured over 90 mins by fluorescence assay
[10] = system: NCI-H358; test: Cytotoxicity against human NCI-H358 cells after 72 hrs; format: functional, cell-based; conditions: NCI-H358, 72 h
Method in brief: (§3)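 Adherent lines, growing in log phase in DMEM or RPMI 1640 with 10% FBS, were plated at 7,000–10,000 cells/well. Compound was added 24 h later at the final concentration. Viability was measured after 72 h by CellTiter Glo luminescence or CellTiter 96 Aqueous One absorbance.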

[11] = Cytotoxicity against human H23 cells after 72 hrs; format: functional, cell-based; conditions: NCI-H23, 72 h; method in brief: as §3

Sequence of Proteasome Macropain subunit (Homo sapiens) (P49721 whole entry): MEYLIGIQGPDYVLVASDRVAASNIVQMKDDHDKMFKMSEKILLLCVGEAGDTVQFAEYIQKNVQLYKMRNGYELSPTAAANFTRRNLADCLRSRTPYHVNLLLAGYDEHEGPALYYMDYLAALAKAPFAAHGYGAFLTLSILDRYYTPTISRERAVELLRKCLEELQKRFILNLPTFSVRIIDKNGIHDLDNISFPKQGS

inhibition [3]: inactive
inhibition [4]: Active
inhibition [5]: Active
inhibition [7]: inactive
inhibition [8]: Active
inhibition [9]: Active
SMILES: Cc1ccc(OS(=O)(=O)c2cccc(C(F)(F)F)c2)c(-c2cc(-c3ccccc3)n(CCN[C@@H]3CCNC3)n2)c1
inhibition [1]: Active
inhibition [2]: inactive
inhibition [6]: Active
IC50 [10]: 7 µM
IC50 [11]: 7 µM

Reference: ChEMBL document CHEMBL3407360, “Proteasome inhibitors with pyrazole scaffolds from structure-based virtual screening” (J Med Chem, 2015)
